Measurements taken from ChEMBL document CHEMBL4052828, “Discovery of 4-((7H-Pyrrolo[2,3-d]pyrimidin-4-yl)amino)-N-(4-((4-methylpiperazin-1-yl)methyl)phenyl)-1H-pyrazole-3-carboxamide (FN-1501), an FLT3- and CDK-Kinase Inhibitor with Potentially High Efficiency against Acute Myelocytic Leukemia” (J Med Chem, 2018).
Active and inactive are the calls of the source. No cut-off for these calls is given here.

What was measured:
[1] = molecular target: Cyclin-dependent kinase 4/cyclin D1 (Homo sapiens, UniProt P11802); assay: Inhibition of human CDK4/Cyclin D1 using RB protein as substrate preincubated for 20 mins followed by [gamma-33P]-ATP addition measure after 120 mins by filter binding method; format: protein-complex assay
Sequence of Cyclin-dependent kinase 4/cyclin D1 (P11802 whole entry): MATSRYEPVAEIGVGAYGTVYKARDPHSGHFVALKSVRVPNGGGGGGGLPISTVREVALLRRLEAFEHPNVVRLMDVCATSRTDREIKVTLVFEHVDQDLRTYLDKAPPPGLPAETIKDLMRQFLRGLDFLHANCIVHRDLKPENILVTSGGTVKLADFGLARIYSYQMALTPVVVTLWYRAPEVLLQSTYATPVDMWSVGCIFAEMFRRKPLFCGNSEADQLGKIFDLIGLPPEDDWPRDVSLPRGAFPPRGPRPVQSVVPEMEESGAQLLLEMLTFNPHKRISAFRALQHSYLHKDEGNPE
Sequence of Cyclin-dependent kinase 4/cyclin D1 (P24385 whole entry, further chain): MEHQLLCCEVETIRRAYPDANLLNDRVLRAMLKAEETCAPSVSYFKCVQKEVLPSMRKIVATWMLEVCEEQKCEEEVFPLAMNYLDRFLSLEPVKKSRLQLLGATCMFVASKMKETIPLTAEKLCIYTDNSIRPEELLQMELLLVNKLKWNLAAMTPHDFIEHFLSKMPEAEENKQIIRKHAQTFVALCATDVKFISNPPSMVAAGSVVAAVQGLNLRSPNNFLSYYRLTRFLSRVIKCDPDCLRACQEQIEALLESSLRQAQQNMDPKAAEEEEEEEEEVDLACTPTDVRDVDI
Outline: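 Compound preincubated with kinase 20 min at room temperature. Reaction started with 10 μM [γ-33P]ATP and run 120 min at 25°C. Filter-binding read-out, curve-fitted IC50; mean ± SD of three independent experiments.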

MCF7 = assay: Growth inhibition of human MCF7 cells after 72 hrs by CellTiter-Glo assay; format: functional; details: MCF7, 72 h
[2] = molecular target: T1, Receptor-type tyrosine-protein kinase FLT3 (Homo sapiens, UniProt P36888); assay: Inhibition of human FLT3 using EAIYAAPFAKKK as substrate preincubated for 20 mins followed by [gamma-33P]-ATP addition measure after 120 mins by filter binding method
T1 sequence (P36888 whole entry): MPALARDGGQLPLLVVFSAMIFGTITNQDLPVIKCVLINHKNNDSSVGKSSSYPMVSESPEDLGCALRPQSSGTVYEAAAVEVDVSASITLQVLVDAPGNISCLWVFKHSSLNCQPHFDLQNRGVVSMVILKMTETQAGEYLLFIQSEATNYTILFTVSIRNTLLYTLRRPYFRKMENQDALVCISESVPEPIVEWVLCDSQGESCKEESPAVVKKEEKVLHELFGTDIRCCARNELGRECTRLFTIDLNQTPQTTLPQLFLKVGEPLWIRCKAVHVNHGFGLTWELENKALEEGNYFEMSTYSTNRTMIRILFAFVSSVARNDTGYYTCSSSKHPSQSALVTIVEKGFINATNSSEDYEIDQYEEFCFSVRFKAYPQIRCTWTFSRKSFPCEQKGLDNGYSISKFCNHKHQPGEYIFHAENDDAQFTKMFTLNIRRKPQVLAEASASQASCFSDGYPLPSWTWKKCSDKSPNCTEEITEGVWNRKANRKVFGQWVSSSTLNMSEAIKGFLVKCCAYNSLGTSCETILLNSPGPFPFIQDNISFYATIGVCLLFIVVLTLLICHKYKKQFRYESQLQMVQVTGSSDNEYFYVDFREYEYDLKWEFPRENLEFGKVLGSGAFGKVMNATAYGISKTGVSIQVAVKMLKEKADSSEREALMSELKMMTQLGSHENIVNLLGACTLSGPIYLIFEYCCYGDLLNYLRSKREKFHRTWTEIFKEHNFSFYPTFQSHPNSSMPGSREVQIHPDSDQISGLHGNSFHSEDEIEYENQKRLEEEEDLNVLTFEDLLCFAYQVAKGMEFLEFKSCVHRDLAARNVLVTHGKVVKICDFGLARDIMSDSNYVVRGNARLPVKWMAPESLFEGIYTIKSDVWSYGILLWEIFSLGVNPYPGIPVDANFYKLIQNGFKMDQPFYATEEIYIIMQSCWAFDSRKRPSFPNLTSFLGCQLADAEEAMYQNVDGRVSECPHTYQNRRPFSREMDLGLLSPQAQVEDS
Outline: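 Compound preincubated with kinase 20 min at room temperature. Filter-binding read-out, curve-fitted IC50; mean ± SD of three independent experiments.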

[3] = Intrinsic clearance in dog liver microsomes by LC-MS/MS analysis; format: ADME, Canis lupus familiaris, microsome; details: read-out: CLH
[4] = Terminal half life in cynomolgus monkey liver microsomes by LC-MS/MS analysis; format: ADME, Macaca fascicularis, microsome; details: read-out: beta t1/2 (converted)
Outline: (§1)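 Metabolic stability measured by incubating compound in human, rat, mouse, dog and monkey liver microsomes. Terminal t1/2 determined.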

NCI-H82 = assay: Growth inhibition of human NCI-H82 cells after 72 hrs by CellTiter-Glo assay; format: functional; details: NCI-H82, 72 h
MV4-11 [5] = assay: Cell cycle arrest in human MV4-11 cells assessed as accumulation at G0/G1 phase after 24 hrs by propidium iodide/BrdU staining-based flow cytometric method; format: functional
Outline: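 Cells treated with compound for 24 h, then fixed. Double-stained with propidium iodide and BrdU for flow cytometric analysis of cell cycle distribution.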

[6] = Terminal half life in human liver microsomes by LC-MS/MS analysis; format: ADME, microsome; details: read-out: beta t1/2 (converted); outline: as §1
[7] = Terminal half life in dog liver microsomes by LC-MS/MS analysis; format: ADME, Canis lupus familiaris, microsome; details: read-out: beta t1/2 (converted); outline: as §1
[8] = molecular target: Receptor-type tyrosine-protein kinase FLT3 (Homo sapiens) (UniProt P36888); assay: Inhibition of FLT3 phosphorylation in human MV4-11 cells assessed as decrease in AKT phosphorylation at 0.02 to 1 uM after 24 hrs by Western blot analysis; format: cell-based
Outline: (§2)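 MV4-11 cells treated with increasing concentrations of compound for 24 h. Lysates immunoblotted for phosphorylated FLT3, STAT5, ERK, AKT and Rb.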

MV4-11 [9] = assay: Antitumor activity against human MV4-11 cells xenografted in nu/nu mouse assessed as tumor regression at 40 mg/kg, iv qd measured on day 21 relative to vehicle-treated control; format: functional
Outline: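 Female nu/nu mice bearing MV4-11 xenografts; dosing began once tumors reached 200 mm3. Given iv once daily for 21 days, with a vehicle-only group. Body weight and tumor size tracked relative to initial values, set as 100%. Tumors weighed at the end of the 22-day treatment period.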

MV4-11 [10] = assay: Antitumor activity against human MV4-11 cells xenografted in nu/nu mouse assessed as tumor regression at 15 mg/kg, iv qd measured on day 21 relative to vehicle-treated control; format: functional
[11] = molecular target: Receptor-type tyrosine-protein kinase FLT3 (Homo sapiens) (UniProt P36888); assay: Inhibition of FLT3 phosphorylation in human MV4-11 cells at 0.02 to 1 uM after 24 hrs by Western blot analysis; format: cell-based; outline: as §2
MV4-11 [12] = assay: Induction of apoptosis in human MV4-11 cells assessed as early apoptotic cells at 1 uM after 24 hrs by annexin V-FITC/propidium iodide staining-based flow cytometric method (reference value: 3.54%); format: functional
MV4-11 [13] = assay: Induction of apoptosis in human MV4-11 cells assessed as late apoptotic cells at 0.2 uM after 24 hrs by annexin V-FITC/propidium iodide staining-based flow cytometric method (reference value: 2.54%); format: functional
[14] = Terminal half life in rat liver microsomes by LC-MS/MS analysis; format: ADME, microsome; details: read-out: beta t1/2 (converted); outline: as §1
[15] = Intrinsic clearance in cynomolgus monkey liver microsomes by LC-MS/MS analysis; format: ADME, Macaca fascicularis, microsome; details: read-out: CLH
HCT-116 = assay: Growth inhibition of human HCT116 cells after 72 hrs by CellTiter-Glo assay; format: functional; details: HCT-116, 72 h
RS4-11 = assay: Growth inhibition of human RS4:11 cells after 72 hrs by CellTiter-Glo assay; format: functional; details: RS4-11, 72 h

Question: With CN1CCN(Cc2ccc(NC(=O)c3n[nH]cc3Nc3ncnc4[nH]ccc34)cc2)CC1 as the molecule, how does the IC50 [1] read?
Answer: Its IC50 is 0.85 nM.

Question: What about the GI50 (MCF7) of the same molecule?
Answer: The GI50 was 2840 nM.

Question: What about the IC50 [2] of the same molecule?
Answer: Its IC50 is 0.27 to 0.28 nM.

Question: What about the CLint scaled [3] of the same molecule?
Answer: The CLint scaled was 129 mL/min/kg.

Question: What about the half-life [4] of the same molecule?
Answer: The half-life was 51.3 min.

Question: What about the GI50 (NCI-H82) of the same molecule?
Answer: The GI50 was 110 nM.

Question: What about the Activity (MV4-11 [5]) of the same molecule?
Answer: The Activity was “Dose-dependent effect”.

Question: And the half-life [6]?
Answer: Its half-life is 103 min.

Question: What about the half-life [7] of the same molecule?
Answer: Its half-life is 15.4 min.

Question: What about the inhibition [8] of the same molecule?
Answer: The inhibition was “Active”.

Question: What about the Activity (MV4-11 [9]) of the same molecule?
Answer: Its Activity is 81.33%.

Question: And the Activity (MV4-11 [10])?
Answer: Its Activity is -6.11%.

Question: What about the inhibition [11] of the same molecule?
Answer: The inhibition was “Active”.

Question: What about the Activity (MV4-11 [12]) of the same molecule?
Answer: The Activity was 31.56%.

Question: What about the Activity (MV4-11 [13]) of the same molecule?
Answer: The Activity was 9.33%.

Question: And the half-life [14]?
Answer: The half-life was 61.9 min.

Question: And the CLint scaled [15]?
Answer: The CLint scaled was 36.5 mL/min/kg.

Question: And the GI50 (HCT-116)?
Answer: Its GI50 is 90 nM.

Question: What about the GI50 (RS4-11) of the same molecule?
Answer: The GI50 was 50 nM.
